Laboratory results taken from ChEMBL document CHEMBL1811814, “Synthesis and evaluation of indole, pyrazole, chromone and pyrimidine based conjugates for tumor growth inhibitory activities--development of highly efficacious cytotoxic agents” (Eur J Med Chem, 2010).

Experiments:
Type in all cases: functional
[1] = tested on: HCC 2998; assay: Growth inhibition of human HCC2998 cells
[2] = tested on: HCT-116; assay: Growth inhibition of human HCT116 cells
[3] = tested on: HCT-15; assay: Growth inhibition of human HCT15 cells
[4] = tested on: SF-268; assay: Growth inhibition of human SF268 cells
[5] = tested on: U-251; assay: Growth inhibition of human U251 cells
[6] = tested on: LOX IMVI; assay: Growth inhibition of human LOXIMVI cells
[7] = tested on: Malme-3M; assay: Growth inhibition of human MALME-3M cells
[8] = tested on: MDA-MB-435; assay: Growth inhibition of human MDA-MB-435 cells
[9] = tested on: SK-MEL-2; assay: Growth inhibition of human SK-MEL-2 cells
[10] = tested on: SK-MEL-5; assay: Growth inhibition of human SK-MEL-5 cells
[11] = tested on: UACC-62; assay: Growth inhibition of human UACC62 cells
[12] = tested on: IGROV-1; assay: Growth inhibition of human IGROV1 cells
Method in brief: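 Follow-up panel testing at five concentrations (10^-4, 10^-5, 10^-6, 10^-7 and 10^-8 M) across the 60 human tumor cell lines. GI50 was obtained for each line from the concentration-response data, with the panel average GI50 also reported.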

[13] = tested on: OVCAR-3; assay: Growth inhibition of human OVCAR3 cells
[14] = tested on: OVCAR-5; assay: Growth inhibition of human OVCAR5 cells
[15] = tested on: NCI/ADR-RES; assay: Growth inhibition of human NCI/ADR-RES cells
[16] = tested on: SK-OV-3; assay: Growth inhibition of human SKOV3 cells
[17] = tested on: 786-0; assay: Growth inhibition of human 786-0 cells
[18] = tested on: SN12C; assay: Growth inhibition of human SN12C cells
[19] = tested on: TK-10; assay: Growth inhibition of human TK10 cells
[20] = Growth inhibition of human Hs 578T cells
[21] = tested on: MOLT-4; assay: Growth inhibition of human MOLT4 cells assessed tumor cell growth at 10^-5 M; parameters: scale not given: the % may be the effect or the level left
Method in brief: (§1)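 NCI 60-human-tumor-cell-line panel screen. Each compound was tested at a single concentration of 10^-5 M, and percent growth of tumor cells was recorded for each cell line. Growth inhibition was expressed from these percent-growth values.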

[22] = Growth inhibition of human […] cells assessed tumor cell growth at 10^-5 M; parameters: scale not given: the % may be the effect or the level left; method in brief: as §1
[23] = tested on: SR; assay: Growth inhibition of human SR cells assessed tumor cell growth at 10^-5 M; parameters: scale not given: the % may be the effect or the level left
Method in brief: (§2)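 Single-dose screen at 10^-5 M across the 60 human tumor cell line panel, run to NCI standards. The value is the percent growth of each cell line in the presence of compound. Compounds active at this dose moved on to five-concentration testing (10^-4 to 10^-8 M).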

[24] = tested on: NCI-H322M; assay: Growth inhibition of human NCI-H322M cells assessed tumor cell growth at 10^-5 M; parameters: scale not given: the % may be the effect or the level left; method in brief: as §1
[25] = tested on: HCT-116; assay: Growth inhibition of human HCT116 cells assessed tumor cell growth at 10^-5 M; parameters: scale not given: the % may be the effect or the level left; method in brief: as §1
[26] = tested on: HT-29; assay: Growth inhibition of human HT-29 cells assessed tumor cell growth at 10^-5 M; parameters: scale not given: the % may be the effect or the level left; method in brief: as §1
[27] = tested on: KM12; assay: Growth inhibition of human KM12 cells assessed tumor cell growth at 10^-5 M; parameters: scale not given: the % may be the effect or the level left; method in brief: as §1
[28] = tested on: SW-620; assay: Growth inhibition of human SW620 cells assessed tumor cell growth at 10^-5 M; parameters: scale not given: the % may be the effect or the level left; method in brief: as §2
[29] = tested on: SF-295; assay: Growth inhibition of human SF295 cells assessed tumor cell growth at 10^-5 M; parameters: scale not given: the % may be the effect or the level left; method in brief: as §1
[30] = tested on: SNB-19; assay: Growth inhibition of human SNB19 cells assessed tumor cell growth at 10^-5 M; parameters: scale not given: the % may be the effect or the level left; method in brief: as §2
[31] = tested on: U-251; assay: Growth inhibition of human U251 cells assessed tumor cell growth at 10^-5 M; parameters: scale not given: the % may be the effect or the level left; method in brief: as §2
[32] = tested on: Malme-3M; assay: Growth inhibition of human MALME-3M cells assessed tumor cell growth at 10^-5 M; parameters: scale not given: the % may be the effect or the level left; method in brief: as §1
[33] = tested on: M14; assay: Growth inhibition of human M14 cells assessed tumor cell growth at 10^-5 M; parameters: scale not given: the % may be the effect or the level left; method in brief: as §1
[34] = tested on: UACC-62; assay: Growth inhibition of human UACC62 cells assessed tumor cell growth at 10^-5 M; parameters: scale not given: the % may be the effect or the level left; method in brief: as §2
[35] = tested on: OVCAR-3; assay: Growth inhibition of human OVCAR3 cells assessed tumor cell growth at 10^-5 M; parameters: scale not given: the % may be the effect or the level left; method in brief: as §1
[36] = tested on: OVCAR-4; assay: Growth inhibition of human OVCAR4 cells assessed tumor cell growth at 10^-5 M; parameters: scale not given: the % may be the effect or the level left; method in brief: as §1
[37] = tested on: OVCAR-5; assay: Growth inhibition of human OVCAR5 cells assessed tumor cell growth at 10^-5 M; parameters: scale not given: the % may be the effect or the level left; method in brief: as §1
[38] = tested on: SK-OV-3; assay: Growth inhibition of human SKOV3 cells assessed tumor cell growth at 10^-5 M; parameters: scale not given: the % may be the effect or the level left; method in brief: as §1
[39] = tested on: A498; assay: Growth inhibition of human A498 cells assessed tumor cell growth at 10^-5 M; parameters: scale not given: the % may be the effect or the level left; method in brief: as §1
[40] = tested on: TK-10; assay: Growth inhibition of human TK10 cells assessed tumor cell growth at 10^-5 M; parameters: scale not given: the % may be the effect or the level left; method in brief: as §2
[41] = tested on: PC-3; assay: Growth inhibition of human PC3 cells assessed tumor cell growth at 10^-5 M; parameters: scale not given: the % may be the effect or the level left; method in brief: as §1
[42] = tested on: DU-145; assay: Growth inhibition of human DU145 cells assessed tumor cell growth at 10^-5 M; parameters: scale not given: the % may be the effect or the level left; method in brief: as §1
[43] = tested on: MCF7; assay: Growth inhibition of human MCF7 cells assessed tumor cell growth at 10^-5 M; parameters: scale not given: the % may be the effect or the level left; method in brief: as §1
[44] = tested on: MDA-MB-231; assay: Growth inhibition of human MDA-MB-231 cells assessed tumor cell growth at 10^-5 M; parameters: scale not given: the % may be the effect or the level left; method in brief: as §1
[45] = tested on: BT-549; assay: Growth inhibition of human BT549 cells assessed tumor cell growth at 10^-5 M; parameters: scale not given: the % may be the effect or the level left; method in brief: as §1
[46] = tested on: HL-60(TB); assay: Growth inhibition of human HL-60(TB) cells
[47] = tested on: K562; assay: Growth inhibition of human K562 cells
[48] = tested on: SR; assay: Growth inhibition of human SR cells
[49] = tested on: A549; assay: Growth inhibition of human A549 cells
[50] = tested on: HOP-62; assay: Growth inhibition of human HOP62 cells
[51] = tested on: HOP-92; assay: Growth inhibition of human HOP92 cells
[52] = tested on: NCI-H23; assay: Growth inhibition of human NCI-H23 cells
[53] = tested on: NCI-H522; assay: Growth inhibition of human NCI-H522 cells
[54] = read-out: LC50 (the source's name)

CC1=NN(c2cccc(Cl)c2)C(=O)/C1=C\C=C\c1ccccc1
GI50 [1]: 1.9 µM | CC50 [1, 54]: 6.3 µM | GI50 [2]: 1.5 µM | CC50 [2, 54]: 6.1 µM | GI50 [3]: 2.2 µM | CC50 [3, 54]: > 100 µM | GI50 [4]: 2.3 µM | CC50 [4, 54]: > 100 µM | GI50 [5]: 1.7 µM | CC50 [5, 54]: 23.9 µM | GI50 [6]: 1.4 µM | CC50 [6, 54]: 6.7 µM | GI50 [7]: 2.7 µM | CC50 [7, 54]: > 100 µM | GI50 [8]: 2.5 µM | CC50 [8, 54]: > 100 µM | GI50 [9]: 3.8 µM | CC50 [9, 54]: > 100 µM | GI50 [10]: 2.2 µM | CC50 [10, 54]: 20.8 µM | GI50 [11]: 1.7 µM | CC50 [11, 54]: 8.5 µM | GI50 [12]: 1.6 µM | CC50 [12, 54]: 16.5 µM | GI50 [13]: 2.1 µM | CC50 [13, 54]: 8.9 µM | GI50 [14]: 2.8 µM | CC50 [14, 54]: > 100 µM | GI50 [15]: 3.3 µM | CC50 [15, 54]: > 100 µM | GI50 [16]: 3.2 µM | CC50 [16, 54]: > 100 µM | GI50 [17]: 2.1 µM | CC50 [17, 54]: 10.2 µM | GI50 [18]: 2.4 µM | CC50 [18, 54]: > 100 µM | GI50 [19]: 3.1 µM | CC50 [19, 54]: > 100 µM | GI50 [20]: 1.6 µM | CC50 [20, 54]: > 100 µM | Activity [21]: 28.39% | Activity [22]: 15.38% | Activity [23]: 10.62% | Activity [24]: 111.8% | Activity [25]: -89.22% | Activity [26]: -29.51% | Activity [27]: 16.12% | Activity [28]: 1.26% | Activity [29]: 101.1% | Activity [30]: 37.51% | Activity [31]: -57.37% | Activity [32]: 115.91% | Activity [33]: 14.42% | Activity [34]: 28.21% | Activity [35]: 103.59% | Activity [36]: -20.79% | Activity [37]: 143.86% | Activity [38]: 48.42% | Activity [39]: 109.76% | Activity [40]: 44.8% | Activity [41]: 45.45% | Activity [42]: 112.48% | Activity [43]: 5.42% | Activity [44]: 13.67% | Activity [45]: 78.36% | GI50 [46]: 3.1 µM | CC50 [46, 54]: > 100 µM | GI50 [47]: 2.8 µM | CC50 [47, 54]: > 100 µM | GI50 [48]: 2.3 µM | CC50 [48, 54]: > 100 µM | GI50 [49]: 16.2 µM | CC50 [49, 54]: > 100 µM | GI50 [50]: 3.1 µM | CC50 [50, 54]: 57.5 µM | GI50 [51]: 4.6 µM | CC50 [51, 54]: > 100 µM | GI50 [52]: 2.3 µM | LC50 (concentration killing 50% of cells) [52]: > 100 µM | GI50 [53]: 2.6 µM | LC50 (concentration killing 50% of cells) [53]: > 100 µM
